Biological target: T1, Gonadotropin-releasing hormone receptor (Homo sapiens, UniProt P30968)
T1 sequence (P30968 whole entry): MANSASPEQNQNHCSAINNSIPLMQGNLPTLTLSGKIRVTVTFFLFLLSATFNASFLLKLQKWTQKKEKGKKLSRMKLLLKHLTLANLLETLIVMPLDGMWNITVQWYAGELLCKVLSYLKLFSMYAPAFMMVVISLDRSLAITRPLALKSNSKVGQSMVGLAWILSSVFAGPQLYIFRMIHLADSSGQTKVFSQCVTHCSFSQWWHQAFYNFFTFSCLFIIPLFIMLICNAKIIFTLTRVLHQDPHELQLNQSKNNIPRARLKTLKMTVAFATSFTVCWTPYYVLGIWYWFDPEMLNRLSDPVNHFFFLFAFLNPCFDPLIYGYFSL
Experiment: Antagonist activity at N-terminal FLAG-tagged human full-length GnRHR expressed in HEK293T cells assessed as inhibition of GnRH-induced calcium mobilization preincubated for 15 mins followed by agonist addition by FLIPR assay
Format: functional, cell-based
Conditions: not given

IC50 [nM]	Ki [nM]	Compound
1000	19	COc1cc(OC)c(NC(=O)c2ccc(Cc3cc4c(cc3C)C(C)(C)CCC4(C)C)o2)c(OC)c1
7940	157	CC(=O)N[C@@H]1[C@@H](OC(C)=O)[C@H](OC(C)=O)[C@@H](COC(C)=O)O[C@H]1n1cc(CN2CCN(c3cccc4[nH]c(-c5ccc(C(C)(C)C)cc5)nc34)CC2)nn1
5010	104	CC(C)(C)c1ccc(-c2nc3c(N4CCN(Cc5cn(-c6nc7ccccc7[nH]6)nn5)CC4)cccc3[nH]2)cc1
20000	395	C#CCN1CCN(c2cccc3[nH]c(-c4ccc(C(C)(C)C)cc4)nc23)CC1
10000	186	CC(C)(C)OC(=O)N[C@@H](Cn1cc(CN2CCN(c3cccc4[nH]c(-c5ccc(C(C)(C)C)cc5)nc34)CC2)nn1)C(=O)O
12600	254	CC(C)(C)c1ccc(-c2nc3c(N4CCN(CCF)CC4)cccc3[nH]2)cc1
20000	410	CC(C)(C)c1ccc(-c2nc3c(N4CCN(Cc5cn(-c6ccc(F)cc6)nn5)CC4)cccc3[nH]2)cc1
794	13.8	CC(C)(C)c1ccc(-c2nc3c(N4CCN(Cc5cn(CCF)nn5)CC4)cccc3[nH]2)cc1
> 10000	> 1000	CC(C)(C)c1ccc(-c2nc3c(N4CCN(Cc5cn([C@@H]6O[C@H](CO)[C@@H](O)[C@H](O)[C@H]6O)nn5)CC4)cccc3[nH]2)cc1

Compound	IC50 [nM]	Ki [nM]
CC(C)(C)c1ccc(-c2nc3c(N4CCN(Cc5cccc6nccnc56)CC4)cccc3[nH]2)cc1	631	12.2

Test system: not listed separately
Experiment: Thermodynamic solubility of compound in simulated gastric fluid at pH 1.2 after 24 hrs by LC-QTOFMS analysis
Format: physicochemical
Conditions: simulated gi fluid, pH 1.2, 24 h
How it was run: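 Solid sample was suspended in 450 uL of buffer to about 2 mg/mL and shaken at 200 RPM for 24 h at ambient temperature (22.6-25.0 °C). The suspension was filtered, and the filtrate was diluted as needed (undiluted up to 10000x). Filtrate was quantified by LC-QTOFMS against a calibration curve prepared from a 10 mM DMSO stock. Two reference standards were run in triplicate in each medium.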

Compound	Therm_solubility [µg/mL]
CC(C)(C)c1ccc(-c2nc3c(N4CCN(Cc5cn(CCF)nn5)CC4)cccc3[nH]2)cc1	2.098
